In ChEMBL document CHEMBL1140335, “"Reversine" and its 2-substituted adenine derivatives as potent and selective A3 adenosine receptor antagonists” (J Med Chem, 2005) one finds inhibition and Ki data, which are given here for 24 compounds.

The structures appear in SMILES notation.

Experiment [1] has as its target T1, Adenosine receptor A1 (Homo sapiens) (UniProt P30542).
T1 sequence (whole entry): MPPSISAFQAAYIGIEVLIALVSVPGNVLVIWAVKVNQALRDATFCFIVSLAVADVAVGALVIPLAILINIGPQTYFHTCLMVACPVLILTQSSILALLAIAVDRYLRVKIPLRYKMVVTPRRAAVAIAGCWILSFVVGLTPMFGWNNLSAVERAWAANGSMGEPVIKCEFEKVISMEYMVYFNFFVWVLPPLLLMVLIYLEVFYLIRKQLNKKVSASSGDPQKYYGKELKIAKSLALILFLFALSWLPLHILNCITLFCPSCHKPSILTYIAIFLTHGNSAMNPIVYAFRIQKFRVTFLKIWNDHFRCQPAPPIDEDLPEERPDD
The experiment in a line: (§1) Percent inhibition of [3H]DPCPX binding to human adenosine A1 receptor expressed in CHO cells at 10 uM. It is filed as cell-based. The gist of the method: (§2)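 Test ligand at a single 10 μM was run against 0.5 nM [3H]DPCPX on membranes (20 μg protein) from CHO cells stably expressing human A1 receptor, in 50 mM Tris-HCl, pH 7.4, for 60 min at 25°C. Nonspecific binding was defined with 10 μM NECA. Filtration was on GF/B, with scintillation counting. Results are percent displacement of radioligand.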

Experiment [2] addresses T2, Adenosine receptor A3 (Homo sapiens, UniProt P0DMS8).
T2 sequence (P0DMS8 whole entry): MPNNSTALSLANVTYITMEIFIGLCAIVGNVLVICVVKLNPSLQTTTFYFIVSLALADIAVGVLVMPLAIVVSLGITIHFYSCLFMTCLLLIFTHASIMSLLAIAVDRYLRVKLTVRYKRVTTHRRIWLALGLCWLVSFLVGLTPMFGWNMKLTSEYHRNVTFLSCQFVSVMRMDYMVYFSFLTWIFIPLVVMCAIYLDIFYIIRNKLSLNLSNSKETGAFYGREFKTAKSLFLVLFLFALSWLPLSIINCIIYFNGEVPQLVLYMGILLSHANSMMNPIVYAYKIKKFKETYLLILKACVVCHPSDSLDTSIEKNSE
The experiment in a line: biochemical. The class given is cell-based, CHO.

The target in experiment [3] is T3, Adenosine receptor A2a (Homo sapiens, UniProt P29274). Put plainly: Percent inhibition of [3H]-ZM241385 binding to human adenosine A2A receptor expressed in CHO cells at 10 uM.
T3 sequence (P29274 whole entry): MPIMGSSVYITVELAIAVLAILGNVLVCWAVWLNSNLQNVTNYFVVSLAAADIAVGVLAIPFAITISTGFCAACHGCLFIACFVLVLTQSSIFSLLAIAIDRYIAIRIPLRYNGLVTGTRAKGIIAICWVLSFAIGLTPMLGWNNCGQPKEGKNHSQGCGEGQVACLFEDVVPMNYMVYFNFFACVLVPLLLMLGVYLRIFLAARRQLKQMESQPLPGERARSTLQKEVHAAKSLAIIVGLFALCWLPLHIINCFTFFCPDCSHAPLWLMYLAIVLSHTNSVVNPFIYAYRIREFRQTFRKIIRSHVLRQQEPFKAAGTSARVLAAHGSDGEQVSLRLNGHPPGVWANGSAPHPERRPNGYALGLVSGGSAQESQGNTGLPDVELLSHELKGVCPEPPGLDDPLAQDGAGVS
Experiment [4] concerns the target T4, Adenosine receptor A1 (Homo sapiens, UniProt P30542).
T4 sequence (P30542 whole entry): T1 sequence (whole entry)
It is filed as cell-based, CHO.

The target of experiment [5] is T3, Adenosine receptor A2a. The class given is cell-based, CHO.
Experiment [6] has as its target T3, Adenosine receptor A2a. Put plainly: Percent inhibition of […] binding to human adenosine A2A receptor expressed in CHO cells at 10 uM. The class given is cell-based.
Experiment [7] concerns the target T4, Adenosine receptor A1. The experiment in a line: Percent inhibition of [3H]-DPCPX binding to human adenosine A1 receptor expressed in CHO cells at 10 uM. It is filed as cell-based. The gist of the method: as §2
Experiment [8] addresses T4, Adenosine receptor A1. The experiment is described as §1. It is filed as cell-based. The gist of the method: as §2
In experiment [9] the target is T4, Adenosine receptor A1. The experiment in a line: Binding affinity for human adenosine A1 receptor. The gist of the method: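 Membranes from CHO cells stably expressing human A1 receptor (20 μg protein) were incubated with 0.5 nM [3H]DPCPX in 50 mM Tris-HCl, pH 7.4, for 60 min at 25°C. Nonspecific binding was defined with 10 μM NECA. Bound label was collected by GF/B filtration and counted by scintillation.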

Turning to `c1nc2nc(Nc3ccc(N4CCOCC4)cc3)[nH]c(NC3CCC3)c-2n1`, the inhibition (as a rule, how much of the control response was suppressed) in experiment [1] is 29%; in experiment [3] it was 18%. Besides, in [2], the Ki – broadly, the equilibrium dissociation constant of an inhibitor or competing ligand from its target – worked out at 1810 nM.

With `c1nc2nc(Nc3ccc(N4CCOCC4)cc3)[nH]c(NC3CCCCCC3)c-2n1`, the inhibition worked out at 6% in experiment [1] and 38% in [3]. In [2], this compound showed a Ki of 420 nM.

For the compound `c1ccc(Nc2nc(NC3CCCCCC3)c3[nH]cnc3n2)cc1`, the inhibition constant (Ki) came to 42 nM in [2], 1720 nM in [4] and 4120 nM in experiment [5].

Regarding `c1nc2nc(Nc3ccc(N4CCOCC4)cc3)nc(NC3CCCCC3)c2[nH]1` [REVERSINE], the Ki in experiment [2] is 660 nM; in [4] it was over 10000 nM; in experiment [5], over 10000 nM.

`Cn1cnc2c(NC3CCCCC3)nc(Nc3ccccc3)nc21`: the Ki in [2] is 70 nM; in experiment [4] it was 1880 nM; in experiment [5], 1200 nM.

In the case of `Cn1cnc2c(NC3CCCCCC3)nc(Nc3ccccc3)nc21`, the Ki in experiment [2] turned out to be 960 nM; in [4], 1940 nM; in [5], 2950 nM.

For `c1ccc2cc(Nc3nc4ncnc-4c(NC4CCCCC4)[nH]3)ccc2c1`, the inhibition in experiment [1] turned out to be 39%; in [3] it was 52%.

For the compound `c1nc2c(NC3CCCCC3)nc(Nc3ccc(N4CCCCC4)cc3)nc2[nH]1`, the inhibition in experiment [1] worked out at 16%; in experiment [6], 50%. This compound returned a Ki in experiment [2] of 1570 nM.

As for `CCNc1[nH]c(Nc2ccc(N3CCOCC3)cc2)nc2ncnc1-2`, the figures for the inhibition in [1] and in experiment [3] were 23% and 16%, respectively. Besides, in experiment [2], the Ki was 1530 nM.

In experiment [2], `c1ccc2cc(Nc3nc(NC4CCCCC4)c4[nH]cnc4n3)ccc2c1` displayed a Ki of 2420 nM.

`c1ccc(Nc2nc3ncnc-3c(NC3CCCCCCC3)[nH]2)cc1`: the Ki in experiment [2] is 340 nM; in experiment [7], 4.47 µM.

As to `c1nc2nc(Nc3ccc(N4CCOCC4)cc3)[nH]c(NC3CCCC3)c-2n1`, the inhibition in experiment [1] stood at 22%; in experiment [3], 20%. In experiment [2], this compound displayed a Ki of 1390 nM.

For `c1ccc(Sc2nc3ncnc-3c(NC3CCCCC3)[nH]2)cc1`, in [2], the Ki is 134 nM.

Take `c1ccc(Oc2nc(NC3CC4CCC3C4)c3nc[nH]c3n2)cc1` (configuration not stated): the values for the Ki in experiment [2] and in experiment [4] were 74 nM and 1470 nM, respectively. The inhibition in [3] came out at 25%.

For the compound `c1nc2nc(Nc3ccc(N4CCOCC4)cc3)nc(NC3CC3)c2[nH]1`, the values for the inhibition in experiment [1] and in [3] were 22% and 25%, respectively. The compound also returned a Ki in experiment [2] of 1870 nM.

Compound `c1nc2nc(Nc3ccc(N4CCOCC4)cc3)nc(NC3CC4CCC3C4)c2[nH]1` (configuration not stated) had a Ki in experiment [2] of 122 nM.

As for `CCNc1nc(NC2CCCCC2)c2[nH]cnc2n1`, the inhibition in experiment [1] came out at 51%; in [3], 42%. The same compound came in with a Ki in [2] of 1120 nM.

For `c1ccc(Nc2nc3ncnc-3c(NC3CCCCC3)[nH]2)cc1`, the Ki in experiment [2] was 51 nM; in experiment [8], 2730 nM; in experiment [5], 1700 nM.

In the case of `c1ccc(-c2ccc(Nc3nc4ncnc-4c(NC4CCCCC4)[nH]3)cc2)cc1`, the results for the inhibition in experiment [1] and in [3] were 14% and 22%, respectively. The same compound gave a Ki in [2] of 5400 nM.

For `CN(C)c1ccc(Nc2nc(NC3CCCCC3)c3[nH]cnc3n2)cc1`, the results for the Ki in [2], in [4] and in experiment [5] were 70 nM, 3900 nM and 6100 nM, respectively.

Turning to `c1ccc(CCNc2nc(NC3CCCCC3)c3[nH]cnc3n2)cc1`, the Ki in [2] was determined as 1460 nM; in [8], 3170 nM. Moreover, the inhibition in experiment [6] was 46%.

`CC(C)N(C)c1nc2c(NC3CC4CC3CC4O)ncnc2n1C` (configuration not stated) returned an inhibition constant (Ki) in experiment [9] of 1.7 nM.

As for `c1ccc(CNc2nc(NC3CCCCC3)c3[nH]cnc3n2)cc1`, the inhibition in experiment [1] came out at 42%; in experiment [3], 34%. The same compound came in with a Ki in [2] of 920 nM.

With `c1nc2nc(Nc3ccc(N4CCOCC4)cc3)[nH]c(NC3CCCCCCC3)c-2n1`, the values for the inhibition in experiment [1] and in experiment [3] were 0% and 17%, respectively. The compound also returned a Ki in experiment [2] of 2770 nM.
